Residue numbers refer to the chain shown, from its start. Where a SMILES comes first, the peptide text is derived from it. Where no end group is shown, it is not given here. [ ]: non-standard residue; d: D form. The star is where a group is joined. pY = N[C@@H](Cc1ccc(OP(=O)(O)O)cc1)C(=O)O; Cbz = O=C(OCc1ccccc1)*
Legend:
[1] = target: T1, PTPN18 (Homo sapiens, UniProt Q99952); assay: pNPP phosphatase assay; assay type: biochemical; conditions: PTPN18 versus PTP1B, DMG buffer, 37 °C
T1 sequence (Q99952 6-300): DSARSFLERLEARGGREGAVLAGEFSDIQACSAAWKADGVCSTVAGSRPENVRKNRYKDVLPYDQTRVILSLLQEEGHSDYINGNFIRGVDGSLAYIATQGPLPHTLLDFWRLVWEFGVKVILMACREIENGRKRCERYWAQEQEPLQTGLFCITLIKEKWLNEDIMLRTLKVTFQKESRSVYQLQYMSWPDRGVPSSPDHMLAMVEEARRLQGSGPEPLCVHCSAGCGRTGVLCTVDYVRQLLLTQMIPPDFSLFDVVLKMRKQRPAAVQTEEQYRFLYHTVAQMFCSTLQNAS

[2] = target: T1, PTPN18; assay: PTPN18-catalyzed hydrolysis of pY-containing peptides; assay type: biochemical; conditions: for Kcat/Km of PTPN18: calculated; for Kcat/Km of PTPN18 / Kcat for PTPN18 catalysis: range over the three peptides, pH 6.5, 37 °C, 10 nM PTPN18
Summary of the method: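 Peptide dephosphorylation by the phosphatase, read by two methods: tyrosine fluorescence gain (excitation 280 nm, emission 305 nm) and an end-point inorganic phosphate assay at 620 nm. Conditions were 37 °C in 50 mM 3,3-dimethylglutarate pH 6.5, 1 mM DTT, 1 mM EDTA, ionic strength 0.15 M. Reactions started with enzyme at 10 nM final. Kinetics came from nonlinear least-squares regression.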

[3] = test system: PTPN18 mutants R198A, R198E; assay: Catalytic activity of PTPN18 R198 mutants towards HER2 phospho-peptides; assay type: biochemical, human; conditions: R198 changed to Ala or Glu versus wild type
Summary of the method: (§1)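 Recombinant PTPN18 (wild type or mutant) hydrolysing pY-containing peptides at 37 °C in 50 mM 3,3-dimethylglutarate, pH 6.5, 1 mM DTT, 1 mM EDTA, ionic strength 0.15 M. Reactions are started by adding enzyme to 10 nM final. Read-out is tyrosine fluorescence (ex 280/em 305 nm) or inorganic-phosphate end-point at 620 nm. Kinetics are fitted by nonlinear least-squares regression.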

[4] = test system: PTPN18 mutants V65A, V65I, P272M; assay: Catalytic activity of PTPN18 pY+1 pocket mutants towards HER2 phospho-peptides; assay type: biochemical, human; conditions: mutations V65A, V65I and P272M versus wild type
Summary of the method: as §1

[5] = test system: HER2 level in HepG2 cells; assay: EGF-induced HER2 degradation with proteasome inhibitor; assay type: cell-based; conditions: 100 ng/ml EGF
Summary of the method: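 HepG2 cells are transfected with control vector or PTPN18, preincubated with MG-132, then exposed to EGF for a time course. HER2 is detected by western blot with a specific antibody and quantified.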

[6] = target: T2, PTPN18 V65I (UniProt Q99952 1-460, V65I); assay: cell-based or functional assay
T2 sequence (looked up): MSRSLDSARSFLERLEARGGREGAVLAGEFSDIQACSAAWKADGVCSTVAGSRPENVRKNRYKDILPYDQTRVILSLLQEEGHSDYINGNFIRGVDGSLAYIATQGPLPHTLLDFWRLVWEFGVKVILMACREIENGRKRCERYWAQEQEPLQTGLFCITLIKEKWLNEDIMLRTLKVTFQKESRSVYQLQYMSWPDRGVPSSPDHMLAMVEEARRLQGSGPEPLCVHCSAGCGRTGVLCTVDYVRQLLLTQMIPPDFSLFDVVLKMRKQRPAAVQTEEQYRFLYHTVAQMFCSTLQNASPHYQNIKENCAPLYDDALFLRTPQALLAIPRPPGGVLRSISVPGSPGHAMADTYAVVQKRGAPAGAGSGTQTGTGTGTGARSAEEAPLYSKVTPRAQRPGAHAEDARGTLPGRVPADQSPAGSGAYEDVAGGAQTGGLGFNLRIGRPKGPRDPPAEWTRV

[7] = target: T3, PTPN18 P272M (UniProt Q99952 1-460, P272M); assay: cell-based or functional assay
T3 sequence (looked up): T2 sequence (looked up) with I65V, P272M

[8] = target: T4, PTPN18 V65A (UniProt Q99952 1-460, V65A); assay: cell-based or functional assay
T4 sequence (looked up): T2 sequence (looked up) with I65A

O=[N+]([O-])c1ccc(OP(=O)(O)O)cc1 [pNPP, para-nitrophenyl phosphate]
Kcat/Km of PTPN18 lower than that of PTP1B [1]: 2000 fold

HER2 pY^1221pY^1222: HER2 doubly phosphorylated Y1221/Y1222 site phospho-peptide (FDNL[pY][pY]WDQD)
PTPN18 activity towards the peptide (in words) [2]: very weak activity

Ac-ENPEpY^1248 LGLD-NH2 [HER2 pY^1248]
Decrease of PTPN18 activity towards the peptide by mutation [3]: 2-3 fold | Kcat/Km of PTPN18 [2]: 400000 to 800000 M⁻¹ s⁻¹ | Kcat for PTPN18 catalysis [2]: 4 to 11.2 s⁻¹ | Decrease of PTPN18 activity towards the peptide by mutation [4]: > 2 fold

CC(C)C[C@@H](C=O)NC(=O)[C@H](CC(C)C)NC(=O)[C@H](CC(C)C)NC(=O)OCc1ccccc1 [MG132] (Cbz-Leu-Leu-Leu-aldehyde)
Effect on PTPN18-overexpression-promoted HER2 degradation ([5]; HepG2 cells transfected with PTPN18, 5 μM MG-132 for 16 h): almost abolished | Endogenous HER2 expression level ([5]; HepG2 cells, 5 μM MG-132 preincubated for 16 h): significantly increased

Ac-ENPE pY^1196 LTPQ-NH2 [HER2 pY^1196]
Kcat/Km of PTPN18 relative to its Kcat/Km towards HER2 pY^1248 [2]: approximately half | Kcat/Km of PTPN18 [2]: 400000 to 800000 M⁻¹ s⁻¹ | Kcat for PTPN18 catalysis [2]: 4 to 11.2 s⁻¹ | Decrease of PTPN18 activity towards the peptide by mutation [4]: > 2 fold

PLQRpY^1112 SEDP [HER2 pY^1112]
Decrease of PTPN18 activity towards the peptide by mutation [3]: 2-3 fold | Kcat/Km of PTPN18 [2]: 400000 to 800000 M⁻¹ s⁻¹ | Kcat for PTPN18 catalysis [2]: 4 to 11.2 s⁻¹

B1: HER2 pY1196 phospho-peptide (Ac-ENPEpY1196LTPQ-NH2) (peptide)
peptide: Ac-ENPE[pY]LTPQ-NH2
SMILES: CC(=O)N[C@@H](CCC(=O)O)C(=O)N[C@@H](CC(N)=O)C(=O)N1CCC[C@H]1C(=O)N[C@@H](CCC(=O)O)C(=O)N[C@@H](Cc1ccc(OP(=O)(O)O)cc1)C(=O)N[C@@H](CC(C)C)C(=O)N[C@H](C(=O)N1CCC[C@H]1C(=O)N[C@@H](CCC(N)=O)C(N)=O)[C@@H](C)O
decrease of PTPN18 activity towards the peptide (Figure 6B) [6]: > 2 fold | decrease of PTPN18 activity towards the peptide (Figure 6B) [7]: > 2 fold | decrease of PTPN18 activity towards the peptide (Figure 6B) [8]: > 2 fold

B2: HER2 pY1248 phospho-peptide (Ac-ENPEpY1248LGLD-NH2) (peptide)
peptide: Ac-ENPE[pY]LGLD-NH2
SMILES: CC(=O)N[C@@H](CCC(=O)O)C(=O)N[C@@H](CC(N)=O)C(=O)N1CCC[C@H]1C(=O)N[C@@H](CCC(=O)O)C(=O)N[C@@H](Cc1ccc(OP(=O)(O)O)cc1)C(=O)N[C@@H](CC(C)C)C(=O)NCC(=O)N[C@@H](CC(C)C)C(=O)N[C@@H](CC(=O)O)C(N)=O
decrease of PTPN18 activity towards the peptide (Figure 6B) [6]: > 2 fold | decrease of PTPN18 activity towards the peptide (Figure 6B) [7]: > 2 fold | decrease of PTPN18 activity towards the peptide (Figure 6B) [8]: > 2 fold
